{"source": "paper PMC3517057", "about": "(ChemMedChem, 2012)", "key": {"[1]": {"target": "T1, mGlu5 (Rattus norvegicus, UniProt P31424)", "T1 sequence (P31424 21-1203)": "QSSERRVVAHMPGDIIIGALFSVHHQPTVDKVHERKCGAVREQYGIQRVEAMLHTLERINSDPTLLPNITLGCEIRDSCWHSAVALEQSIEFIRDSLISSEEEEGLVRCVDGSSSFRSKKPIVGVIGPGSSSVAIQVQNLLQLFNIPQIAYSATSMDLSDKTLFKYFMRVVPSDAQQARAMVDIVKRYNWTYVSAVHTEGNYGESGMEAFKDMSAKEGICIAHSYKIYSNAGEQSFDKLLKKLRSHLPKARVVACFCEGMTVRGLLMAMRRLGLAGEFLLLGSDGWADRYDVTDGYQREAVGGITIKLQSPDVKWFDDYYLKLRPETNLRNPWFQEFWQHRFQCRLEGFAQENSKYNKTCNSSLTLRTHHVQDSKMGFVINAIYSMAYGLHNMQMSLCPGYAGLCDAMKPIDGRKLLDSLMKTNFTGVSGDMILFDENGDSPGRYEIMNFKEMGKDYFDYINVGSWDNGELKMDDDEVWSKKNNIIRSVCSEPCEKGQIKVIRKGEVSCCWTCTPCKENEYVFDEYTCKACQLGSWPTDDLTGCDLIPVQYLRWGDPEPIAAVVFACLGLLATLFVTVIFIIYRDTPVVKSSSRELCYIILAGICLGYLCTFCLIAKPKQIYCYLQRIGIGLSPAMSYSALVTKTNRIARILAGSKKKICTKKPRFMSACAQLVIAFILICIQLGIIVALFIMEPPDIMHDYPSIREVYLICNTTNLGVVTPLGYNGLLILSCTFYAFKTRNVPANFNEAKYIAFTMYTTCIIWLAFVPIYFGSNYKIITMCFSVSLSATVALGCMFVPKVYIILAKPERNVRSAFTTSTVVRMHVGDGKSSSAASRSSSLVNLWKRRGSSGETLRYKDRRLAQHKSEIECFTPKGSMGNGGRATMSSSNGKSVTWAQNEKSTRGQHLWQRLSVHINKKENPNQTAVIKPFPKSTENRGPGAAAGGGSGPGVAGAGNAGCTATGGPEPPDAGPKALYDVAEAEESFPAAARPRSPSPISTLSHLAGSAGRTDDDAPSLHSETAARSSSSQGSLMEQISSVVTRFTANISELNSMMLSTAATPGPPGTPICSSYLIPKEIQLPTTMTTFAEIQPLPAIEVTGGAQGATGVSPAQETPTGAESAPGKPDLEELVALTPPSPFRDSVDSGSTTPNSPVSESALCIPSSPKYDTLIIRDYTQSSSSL", "experiment": "mGlu5 calcium mobilization assay", "format": "cell-based"}, "[2]": {"experiment": "Plasma and brain exposure after intraperitoneal dosing in mice", "format": "in vivo, male CD-1 mice", "settings": "10 mg/kg i.p.", "in_short": "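Male CD-1 mice received 10 mg/kg i.p. as a microsuspension in 10% tween 80, with two mice per time point. Brain and plasma were sampled at 0.5, 1, 3 and 6 h post dose.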"}, "[3]": {"experiment": "Metabolic stability in mouse liver microsomes", "format": "in vitro ADME", "settings": "1 µM, 15 min, 37 °C, NADPH", "in_short": "(§1)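 Test compound at 1 µM was incubated with human or mouse liver microsomes in phosphate buffer with NADPH cofactor, for 15 min at 37 °C with shaking.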"}, "[4]": {"system": "68 primary molecular targets (GPCRs, kinases, ion channels)", "experiment": "Ricerca LeadProfilingScreen radioligand binding panel", "settings": "10 µM"}, "[5]": {"experiment": "Metabolic stability in human liver microsomes", "format": "in vitro ADME", "settings": "1 µM, 15 min, 37 °C, NADPH", "in_short": "as §1"}, "[6]": {"experiment": "Exposure following oral dosing in mice", "format": "in vivo"}, "[7]": {"experiment": "Protein binding in mouse plasma", "format": "in vitro ADME", "settings": "rapid equilibrium dialysis"}, "[8]": {"system": "mGlu1–4 and mGlu6–8", "experiment": "Selectivity against other mGlu receptors", "format": "cell-based", "settings": "10 µM"}, "[9]": {"target": "rat mGlu5 (Rattus norvegicus, UniProt P31424)", "sequence (P31424 21-1203)": "as above", "experiment": "Glutamate-induced ERK1/2 phosphorylation in HEK293 cells expressing rat mGlu5", "format": "cell-based", "settings": "10 nM to 1 µM 18k"}, "[10]": {"experiment": "Binding to mouse brain homogenates", "format": "in vitro ADME", "settings": "rapid equilibrium dialysis"}, "[11]": {"target": "T1, mGlu5", "experiment": "Effect on glutamate CRC in rat cortical astrocytes", "format": "cell-based", "settings": "300 nM, 1 µM, 30 µM 18k"}, "[12]": {"system": "mice", "experiment": "Marble burying model of anxiety", "format": "in vivo", "settings": "for Inhibition of marble burying: 15 minute pretreatment; for Sedation: marble burying study, i.p., all dosing groups", "in_short": "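Mice were scored for burying glass marbles in deep bedding. Test compound or the MTEP positive control (15 mg/kg) was given i.p. in 10% tween 80 vehicle 15 min before testing. Testing ran from 15 to 45 min post dose, with n=12 per dosing group. Significance was P < 0.05 vs vehicle by Dunnett's test.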"}, "[13]": {"target": "T2, adenosine A3 receptor (Homo sapiens, UniProt P0DMS8)", "T2 sequence (P0DMS8 1-318)": "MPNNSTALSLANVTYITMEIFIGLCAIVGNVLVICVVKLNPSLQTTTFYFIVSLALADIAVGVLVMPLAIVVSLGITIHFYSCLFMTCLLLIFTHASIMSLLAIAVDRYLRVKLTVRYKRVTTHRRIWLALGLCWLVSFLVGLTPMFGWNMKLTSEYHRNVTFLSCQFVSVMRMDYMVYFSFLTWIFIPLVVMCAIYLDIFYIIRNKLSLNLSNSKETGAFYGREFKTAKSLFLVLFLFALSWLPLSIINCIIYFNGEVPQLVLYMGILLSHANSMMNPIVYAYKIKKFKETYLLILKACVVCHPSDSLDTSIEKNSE", "experiment": "Ricerca LeadProfilingScreen radioligand binding, adenosine A3 receptor", "settings": "10 µM", "in_short": "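The test compound was run at 10 µM in a commercial profiling panel of radioligand binding assays covering 68 primary molecular targets, including GPCRs, kinases and ion channels.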"}, "[14]": {"system": "C57Bl/6J mice", "experiment": "Operant sensation seeking", "format": "in vivo"}, "[15]": {"system": "mice", "settings": "cited from earlier work"}, "[16]": {"system": "C57Bl/6J mice", "settings": "low doses; cited from earlier work"}, "[17]": {"settings": "mGlu5 calcium mobilization, average of at least three determinations"}}}
{"compound": "N#Cc1cnc(Nc2nc3ccccc3o2)nc1-c1cccs1", "note": "[18ee]", "values": [{"measurement": "IC50", "setting": "[1]; [17]", "result": "> 10000", "unit": "nM"}]}
{"compound": "COc1ccccc1-c1nc(Nc2nc3ccccc3o2)ncc1C#N", "note": "[18g]", "values": [{"measurement": "IC50", "setting": "[1]; [17]", "result": "62 ± 10", "unit": "nM"}]}
{"compound": "N#Cc1cnc(Nc2nc3ccccc3o2)nc1-c1ccc(F)cc1", "note": "[18k]", "values": [{"measurement": "Brain AUC", "setting": "[2]", "result": 1006, "unit": "ng·h/g"}, {"measurement": "Plasma AUC", "setting": "[2]", "result": 224, "unit": "ng·h/mL"}, {"measurement": "Brain [ ]", "setting": "[2]; 0.5 h", "result": 136, "unit": "ng/mL"}, {"measurement": "Brain:Plasma ratio", "setting": "[2]; 0.5 h", "result": 4.3}, {"measurement": "Plasma [ ]", "setting": "[2]; 0.5 h", "result": 31.8, "unit": "ng/mL"}, {"measurement": "average brain concentration", "setting": "[2]; 30 minutes", "result": 0.41, "unit": "µM"}, {"measurement": "Brain [ ]", "setting": "[2]; 1 h", "result": 283, "unit": "ng/mL"}, {"measurement": "Brain:Plasma ratio", "setting": "[2]; 1 h", "result": 4.4}, {"measurement": "Plasma [ ]", "setting": "[2]; 1 h", "result": 64.7, "unit": "ng/mL"}, {"measurement": "brain concentration", "setting": "[2]; 1 hour post dose", "result": 850, "unit": "nM"}, {"measurement": "Brain [ ]", "setting": "[2]; 3 h", "result": 193, "unit": "ng/mL"}, {"measurement": "Brain:Plasma ratio", "setting": "[2]; 3 h", "result": 4.3}, {"measurement": "Plasma [ ]", "setting": "[2]; 3 h", "result": 45.4, "unit": "ng/mL"}, {"measurement": "Brain [ ]", "setting": "[2]; 6 h", "result": 68, "unit": "ng/mL"}, {"measurement": "Brain:Plasma ratio", "setting": "[2]; 6 h", "result": 7.4}, {"measurement": "Plasma [ ]", "setting": "[2]; 6 h", "result": 9.2, "unit": "ng/mL"}, {"measurement": "brain to plasma ratio", "setting": "[2]; exposure ratio, to 1", "result": "more than 4"}, {"measurement": "Stability in liver microsomes", "setting": "[3]", "result": "Enhanced stability relative to 13"}, {"measurement": "Inhibition of radioligand binding in 68-target panel", "setting": "[4]", "result": "inhibition of more than 50% of radioligand binding was observed only in the adenosine A3 receptor assay"}, {"measurement": "IC50", "setting": "[1]; [17]", "result": "91 ± 22", "unit": "nM"}, {"measurement": "Stability in liver microsomes", "setting": "[5]", "result": "Enhanced stability relative to 13"}, {"measurement": "Exposure in plasma and brain", "setting": "[6]", "result": "no exposure above detectable limits in either plasma or brain"}, {"measurement": "bound to mouse plasma", "setting": "[7]", "result": 99.4, "unit": "%"}, {"measurement": "Activity against other mGlu receptors", "setting": "[8]", "result": "no observable activity"}, {"measurement": "Effect on ERK1/2 phosphorylation response to glutamate", "setting": "[9]", "result": "blocked the effect of glutamate in a concentration dependent manner"}, {"measurement": "bound to mouse brain homogenates", "setting": "[10]", "result": 99.5, "unit": "%"}, {"measurement": "Effect on glutamate concentration response curve", "setting": "[11]", "result": "induced a rightward shift in the glutamate concentration response curve (CRC) and reduced the maximal effect of glutamate"}, {"measurement": "Inhibition of marble burying", "setting": "[12]; 56.6 mg/kg i.p. (highest dose), P < 0.05 vs. vehicle", "result": "Significant inhibition of marble burying"}, {"measurement": "Sedation", "setting": "[12]", "result": "No sedation was observed"}, {"measurement": "inhibition of binding", "setting": "[13]", "result": 73, "unit": "%"}, {"measurement": "Efficacy in OSS", "setting": "[14]; both 30 and 56.6 mg/kg doses i.p., P < 0.05 vs. vehicle", "result": "significant efficacy"}, {"measurement": "Progressive ratio responding for OSS stimuli", "setting": "[14]; i.p., dose response", "result": "dose dependently reduced progressive ratio responding for OSS stimuli"}, {"measurement": "Effect on responding for a food reinforcer", "setting": "[14]; i.p., food control", "result": "no significant effects"}]}
{"compound": "N#Cc1cnc(Nc2nc3ccccc3o2)nc1-c1ccc(C(F)(F)F)cc1", "note": "[18m]", "values": [{"measurement": "IC50", "setting": "[1]; [17]", "result": "> 30000", "unit": "nM"}]}
{"compound": "CCOc1ccccc1-c1nc(Nc2nc3ccccc3o2)ncc1C#N", "note": "[18r]", "values": [{"measurement": "IC50", "setting": "[1]; [17]", "result": "6580 ± 1670", "unit": "nM"}]}
{"compound": "N#Cc1cnc(Nc2nc3ccccc3o2)nc1-c1ccc(F)c(F)c1", "note": "[18t]", "values": [{"measurement": "IC50", "setting": "[1]; [17]", "result": "2580 ± 1170", "unit": "nM"}]}
{"compound": "N#Cc1cnc(Nc2nc3ccccc3o2)nc1-c1ccc(Cl)cc1F", "note": "[18y]", "values": [{"measurement": "IC50", "setting": "[1]; [17]", "result": "375 ± 90", "unit": "nM"}]}
{"compound": "COc1cc(F)ccc1-c1nc(Nc2nc3ccccc3o2)ncc1C#N", "note": "[18z]", "values": [{"measurement": "IC50", "setting": "[1]; [17]", "result": "217 ± 10", "unit": "nM"}]}
{"compound": "Cc1cccc(C#Cc2ccccc2)n1", "note": "[MPEP]", "values": [{"measurement": "Efficacy in marble burying model", "setting": "[15]", "result": "effective"}]}
{"compound": "Cc1nc(C#Cc2cccnc2)cs1", "note": "[MTEP, reference compound]", "values": [{"measurement": "Inhibition of marble burying", "setting": "[12]; 15 mg/kg i.p., positive control", "result": "Robust inhibition of marble burying"}, {"measurement": "Sedation", "setting": "[12]", "result": "No sedation was observed"}]}
{"compound": "OCCN1CCN(CC/C=C2/c3ccccc3Sc3ccc(C(F)(F)F)cc32)CC1", "note": "[cis-flupenthixol]", "values": [{"measurement": "Responding for OSS stimuli", "setting": "[16]", "result": "increased responding for OSS stimuli"}]}
{"compound": "N#Cc1cnc(Nc2nc3ccccc3o2)nc1-c1ccccc1", "note": "[compound 13]", "values": [{"measurement": "IC50", "setting": "[1]; [17]", "result": "89 ± 32", "unit": "nM"}, {"measurement": "IC50", "setting": "[1]; original batch of virtual screen hit (ChemDiv), 10-point CRC", "result": 75, "unit": "nM"}]}
{"compound": "CN1CC(=O)NC1=NC(=O)Nc1cccc(Cl)c1", "note": "[fenobam]", "values": [{"measurement": "Efficacy in marble burying model", "setting": "[15]", "result": "effective"}]}
